We go through 1 compound from article PMC6860364 (British journal of haematology, 2017).

A short description of data set [1]: Blood pharmacokinetics of MRZ in RRMM patients, Cycle 1 Day 8, non-compartmental. In kind it is in vivo. The following applies: human, iv. Put shortly: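 Relapsed/refractory myeloma patients got the test compound at 0·3–0·5 mg/m² as a 2-h IV infusion on days 1, 4, 8 and 11 of 28-day cycles, with pomalidomide and oral dexamethasone. Saline hydration ran 1 h before and 2 h after infusion. Blood was sampled on Cycle 1 Day 8 pre-dose, at 40, 80 and 120 min into infusion, and 2–90 min after its end.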

The conditions of data set [2]: preclinical studies; ref Di et al, 2016; cited from earlier work.
Data set [3] has as its system CT-L, T-L and C-L catalytic activities of the proteasome. As to the kind of experiment: Pharmacodynamics: proteasome activity in packed whole blood. In kind it is in vivo, human. The following applies: 0·4 and 0·5 mg/m^2 MRZ, study dosing schedule.
The conditions of data set [4]: historical studies; ref Harrison et al, 2016; cited from earlier work.

`C[C@@]12OC(=O)[C@]1([C@@H](O)[C@@H]1C=CCCC1)NC(=O)[C@@H]2CCCl` [MRZ, Marizomib]: in data set [1], the Vd was 41 to 86 L and the clearance was 4200 to 9400 mL/min. Moreover, the “ability to cross the blood brain barrier (BBB)” value in data set [2] is “crosses the BBB”. Further, the “proteasome subunit inhibition in PWB” value in data set [3] is “Partial or complete proteasome subunit inhibition in PWB was achieved”. Further, the half-life in data set [4] is 6 to 10 min.
